Laboratory results as given in PMC3263408 (International Journal of Nanomedicine, 2012).
In brackets after ≈: the same amount, converted by molar mass.

Legend:
[1] = Solubility of curcumin in various vehicles; type: physicochemical
In short: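 Excess test compound was shaken in 1 mL vehicle in a water bath at room temperature for 48 h. It was then centrifuged at 12,000 rpm for 10 min and passed through a 0.45 μm filter, and the supernatant was diluted in methanol. Quantified by HPLC: C18 column (5 μm, 4.6 × 250 mm) at room temperature, methanol:water (3.6% glacial acetic acid) 73:27 v/v, 1.0 mL/min, detection at 428 nm.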

Hela cells = assay: MTT cytotoxicity assay; type: cell-based; conditions: Homo sapiens, 24 h, read-out: IC50 (50% cell killing)
In short: (§1)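 Cells were kept in folate-free RPMI 1640 with 10% FBS at 37°C and 5% CO2, then seeded at 5000/well and left to attach for 24 h. Test compound was given free (DMSO), in SMEDDS or in FSMEDDS, ±1 mM free folate, at 1, 5, 10, 20 and 40 μM for 24 h at 37°C. After three PBS washes, MTT was added for 4 h, formazan dissolved in DMSO, and OD read at 570 nm. Triplicates; IC50 from concentration–viability curves.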

HT-29 cells = assay: MTT cytotoxicity assay; type: cell-based; conditions: Homo sapiens, HT-29, 24 h, read-out: IC50 (50% cell killing)
In short: as §1

[2] = cited from earlier work

COc1cc(/C=C/C(=O)CC(=O)/C=C/c2ccc(O)c(OC)c2)ccc1O [curcumin]
solubility at 48 h ([1]; Capryol 90 (oil), oil or lipid, thermodynamic from solid): 9430 ± 800 µg/mL (≈ 25.6 mM)
solubility at 48 h ([1]; Cremophor EL (surfactant), organic solvent or mixture, thermodynamic from solid): 65800 ± 4800 µg/mL (≈ 179 mM)
solubility at 48 h ([1]; Emulsifier OP (surfactant), organic solvent or mixture, thermodynamic from solid): 5160 ± 1030 µg/mL (≈ 14 mM)
solubility at 48 h ([1]; Labrafil M1944CS (oil)): 3170 ± 130 µg/mL (≈ 8.61 mM)
solubility at 48 h ([1]; Labrasol (surfactant), organic solvent or mixture, thermodynamic from solid): 99300 ± 1730 µg/mL (≈ 270 mM)
solubility at 48 h ([1]; PEG 400 (cosurfactant), organic solvent or mixture, thermodynamic from solid): 159800 ± 480 µg/mL (≈ 434 mM)
solubility at 48 h ([1]; Tween 80 (surfactant), organic solvent or mixture, thermodynamic from solid): 4860 ± 1150 µg/mL (≈ 13.2 mM)
solubility at 48 h ([1]; castor oil (oil), oil or lipid, thermodynamic from solid): 1560 ± 470 µg/mL (≈ 4.23 mM)
solubility at 48 h ([1]; ethanol (cosurfactant), organic solvent or mixture, thermodynamic from solid): 5980 ± 630 µg/mL (≈ 16.2 mM)
solubility at 48 h ([1]; ethyl oleate (oil), oil or lipid, thermodynamic from solid): 1040 ± 20 µg/mL (≈ 2.82 mM)
solubility at 48 h ([1]; isopropyl myristate (oil), oil or lipid, thermodynamic from solid): 510 ± 50 µg/mL (≈ 1.38 mM)
IC50 (Hela cells): 30.4 ± 1.71 µM
IC50 (HT-29 cells): 25.6 ± 2.23 µM
Solubility of curcumin in the aqueous medium [2]: about 11 ng/g
